Measured values taken from article PMC5148670 (Journal of medicinal chemistry, 2016).
Numbering of substitutions follows the chain as printed. Where two headings read alike, the source gives them in different places.

What was measured:
SETD8 [1] = biological target: T1, SETD8 (Homo sapiens, UniProt Q9NQR1); experiment: SETD8 scintillation proximity assay; assay type: biochemical
T1 sequence (Q9NQR1 232-393): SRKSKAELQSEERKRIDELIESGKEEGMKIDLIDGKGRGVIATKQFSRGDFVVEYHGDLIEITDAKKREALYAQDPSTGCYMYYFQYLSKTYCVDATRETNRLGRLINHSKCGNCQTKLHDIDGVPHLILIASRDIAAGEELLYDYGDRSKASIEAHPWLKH

[2] = test system: H4K20me mark in HeLa cells; experiment: H4K20me mark in HeLa cells; assay type: cell-based; conditions: up to 10μM
SETD8 [3] = biological target: T1, SETD8; experiment: Mass spectrometry of covalent modification, wild-type SETD8; assay type: binding; conditions: for covalent adduct formation by MS: purified SETD8 with full SET domain, 3 hours incubation
Procedure, shortened: (§1)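 Catalytic domain of SETD8 (wild type, C311S or C343S; the C311S protein carried a His tag) at 7 μM was incubated with 20–200 μM test compound in water for over 3 h. Samples were analysed by electrospray LC/MS time-of-flight to detect covalent adducts. Masses of each protein without compound were recorded as controls.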

PRC2 = PRC2 (Homo sapiens, UniProt Q15910); experiment: Mass spectrometry of covalent labeling, PRC2; assay type: binding
C311S mutant of SETD8 = biological target: T2, C311S mutant of SETD8 (Homo sapiens, UniProt Q9NQR1, C311S); experiment: Mass spectrometry of covalent modification, SETD8 C311S mutant; assay type: binding
T2 sequence (Q9NQR1 232-393 C311S): T1 sequence (Q9NQR1 232-393) with C80S
Procedure, shortened: as §1

SETD8 [4] = biological target: T1, SETD8; experiment: Residual enzymatic activity of the purified 3-SETD8 adduct; assay type: biochemical; conditions: purified monomer and dimer of 3-SETD8 adduct
Procedure, shortened: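 SETD8 was incubated with the covalent test compound until adduct formation was complete by MS. The adduct was purified by gel filtration, giving monomer and dimer forms that interconvert. Each form was then tested in the enzymatic assay and compared with wild-type SETD8.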

C343S mutant of SETD8 = biological target: T3, C343S mutant of SETD8 (Homo sapiens, UniProt Q9NQR1, C343S); experiment: Mass spectrometry of covalent modification, SETD8 C343S mutant; assay type: binding
T3 sequence (Q9NQR1 232-393 C343S): T1 sequence (Q9NQR1 232-393) with C112S
Procedure, shortened: as §1

SMYD3 = biological target: T4, SMYD3 (Homo sapiens, UniProt Q9H7B4); experiment: Mass spectrometry of covalent labeling, SMYD3; assay type: binding
T4 sequence (Q9H7B4 1-428): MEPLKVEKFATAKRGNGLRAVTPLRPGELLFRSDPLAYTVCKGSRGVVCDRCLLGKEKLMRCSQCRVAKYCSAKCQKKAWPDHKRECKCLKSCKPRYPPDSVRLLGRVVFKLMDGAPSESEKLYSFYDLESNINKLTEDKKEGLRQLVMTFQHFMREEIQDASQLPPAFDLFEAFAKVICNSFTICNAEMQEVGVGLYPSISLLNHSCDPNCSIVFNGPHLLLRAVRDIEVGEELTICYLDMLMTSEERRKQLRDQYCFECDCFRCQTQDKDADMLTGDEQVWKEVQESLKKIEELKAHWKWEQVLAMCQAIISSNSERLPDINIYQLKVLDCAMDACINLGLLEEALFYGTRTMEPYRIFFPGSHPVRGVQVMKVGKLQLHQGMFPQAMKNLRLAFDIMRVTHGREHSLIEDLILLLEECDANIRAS

SMYD2 = SMYD2 (Homo sapiens, UniProt Q9NRG4); experiment: Mass spectrometry of covalent labeling, SMYD2; assay type: binding
[5] = test system: 28 other methyltransferases; experiment: Methyltransferase selectivity assays; assay type: biochemical
SETD8 [6] = conditions: cited from earlier work

SMYD2, sequence (Q9NRG4 whole entry, species assumed): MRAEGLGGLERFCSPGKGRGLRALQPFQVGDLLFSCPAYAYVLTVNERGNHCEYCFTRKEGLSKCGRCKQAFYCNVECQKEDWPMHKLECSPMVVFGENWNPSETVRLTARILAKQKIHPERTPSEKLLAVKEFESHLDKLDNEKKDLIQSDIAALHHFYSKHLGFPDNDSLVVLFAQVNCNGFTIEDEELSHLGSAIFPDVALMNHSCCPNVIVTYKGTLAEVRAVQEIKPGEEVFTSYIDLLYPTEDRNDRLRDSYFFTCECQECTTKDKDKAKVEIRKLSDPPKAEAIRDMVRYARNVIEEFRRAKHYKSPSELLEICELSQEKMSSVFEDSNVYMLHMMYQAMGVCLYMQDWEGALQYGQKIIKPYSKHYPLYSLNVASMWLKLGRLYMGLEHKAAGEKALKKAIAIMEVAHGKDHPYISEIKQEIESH
PRC2, sequence (Q15910 whole entry): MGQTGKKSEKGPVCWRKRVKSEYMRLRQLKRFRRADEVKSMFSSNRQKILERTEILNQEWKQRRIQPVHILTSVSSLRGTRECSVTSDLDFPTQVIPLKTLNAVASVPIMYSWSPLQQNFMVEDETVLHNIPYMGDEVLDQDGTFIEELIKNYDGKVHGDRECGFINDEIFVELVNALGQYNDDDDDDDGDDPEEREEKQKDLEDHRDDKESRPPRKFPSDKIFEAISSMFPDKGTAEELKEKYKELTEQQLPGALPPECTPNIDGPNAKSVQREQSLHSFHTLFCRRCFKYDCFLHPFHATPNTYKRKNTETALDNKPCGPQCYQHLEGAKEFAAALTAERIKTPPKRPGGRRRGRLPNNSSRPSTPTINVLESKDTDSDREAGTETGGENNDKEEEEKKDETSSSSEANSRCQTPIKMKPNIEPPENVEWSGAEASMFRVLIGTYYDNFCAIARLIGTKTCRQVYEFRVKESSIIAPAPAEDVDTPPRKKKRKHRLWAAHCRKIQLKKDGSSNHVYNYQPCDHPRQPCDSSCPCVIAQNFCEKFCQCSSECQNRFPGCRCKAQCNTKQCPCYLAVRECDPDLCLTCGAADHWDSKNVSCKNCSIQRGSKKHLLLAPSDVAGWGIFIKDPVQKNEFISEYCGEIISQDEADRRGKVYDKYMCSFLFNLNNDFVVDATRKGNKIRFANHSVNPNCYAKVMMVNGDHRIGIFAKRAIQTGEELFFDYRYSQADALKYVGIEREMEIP
PRC2, sequence (O75530 whole entry partner): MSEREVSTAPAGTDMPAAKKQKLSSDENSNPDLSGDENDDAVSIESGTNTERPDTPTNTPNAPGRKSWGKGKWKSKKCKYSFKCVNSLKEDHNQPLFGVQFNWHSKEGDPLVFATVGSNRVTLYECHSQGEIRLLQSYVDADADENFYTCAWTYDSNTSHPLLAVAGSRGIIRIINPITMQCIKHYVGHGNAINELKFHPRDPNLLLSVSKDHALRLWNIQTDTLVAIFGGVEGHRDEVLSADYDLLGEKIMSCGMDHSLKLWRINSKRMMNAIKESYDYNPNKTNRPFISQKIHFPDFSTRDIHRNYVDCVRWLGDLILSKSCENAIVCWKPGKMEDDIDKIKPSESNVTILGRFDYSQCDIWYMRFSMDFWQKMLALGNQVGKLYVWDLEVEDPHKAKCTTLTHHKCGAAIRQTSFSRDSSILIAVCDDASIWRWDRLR
PRC2, sequence (Q15022 whole entry partner): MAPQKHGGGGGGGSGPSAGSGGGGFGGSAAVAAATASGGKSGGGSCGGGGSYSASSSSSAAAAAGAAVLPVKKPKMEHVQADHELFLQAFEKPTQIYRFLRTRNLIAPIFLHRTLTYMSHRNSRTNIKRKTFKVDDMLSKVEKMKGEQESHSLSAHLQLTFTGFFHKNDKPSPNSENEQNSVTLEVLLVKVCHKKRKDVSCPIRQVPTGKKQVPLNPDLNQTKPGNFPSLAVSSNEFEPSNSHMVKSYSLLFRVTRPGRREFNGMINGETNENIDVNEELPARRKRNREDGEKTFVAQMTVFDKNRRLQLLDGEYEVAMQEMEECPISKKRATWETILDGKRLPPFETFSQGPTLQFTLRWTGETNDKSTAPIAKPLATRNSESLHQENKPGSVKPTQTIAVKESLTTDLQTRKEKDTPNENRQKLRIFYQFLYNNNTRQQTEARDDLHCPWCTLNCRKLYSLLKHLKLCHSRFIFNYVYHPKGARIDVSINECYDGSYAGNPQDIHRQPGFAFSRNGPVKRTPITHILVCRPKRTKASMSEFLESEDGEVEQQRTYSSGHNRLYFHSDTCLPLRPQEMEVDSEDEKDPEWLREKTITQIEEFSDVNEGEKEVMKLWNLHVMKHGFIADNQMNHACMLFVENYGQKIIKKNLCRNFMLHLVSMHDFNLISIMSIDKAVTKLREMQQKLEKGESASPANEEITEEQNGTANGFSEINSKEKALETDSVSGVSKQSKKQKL

Hillslope (SETD8 [1]; incubation with SETD8 for 1 or 5 hours, both incubation times) | covalent modification of SETD8 in presence of glutathione (SETD8 [3]; 5 mM glutathione (GSH)) | labeling by MS analysis (PRC2) | covalent adduct formation by MS (C311S mutant of SETD8) | enzymatic activity retained by adduct relative to wild-type SETD8 (SETD8 [4]) | covalent adduct formation by MS (C343S mutant of SETD8) | labeling by MS analysis (SMYD3) | labeling by MS analysis (SMYD2) | activity in the SETD8 biochemical assay (SETD8 [1]) | Molecule | reduction in the H4K20me mark [2] | covalent adduct formation by MS (SETD8 [3]) | selectivity for SETD8 over other methyltransferases [5] | selectivity for SETD8 over other methyltransferases ([5]; listed as MS453) | mechanism of action (SETD8 [6]) | IC50 (SETD8 [6]; read-out: potency in vitro)
1.2 | not affected | no labeling | did not form an adduct | about 10% | formed a single-modified adduct | no labeling | no labeling |  | C=CC(=O)NCCCNc1nc(N2CCCC2)nc2cc(OC)c(OC)cc12 [compound 3, N-(3-((6,7-Dimethoxy-2-(pyrrolidin-1-yl)quinazolin-4-yl)amino)propyl)acrylamide] | did not observe significant reduction | efficiently forms a single-modified covalent adduct | selective for SETD8 over 30 other methyltransferases | selective for SETD8 against 28 other methyltransferases |  | 
 |  |  |  |  |  |  |  | inactive | C=CC(=O)NCCCN(C)c1nc(N2CCCC2)nc2cc(OC)c(OC)cc12 [compound 4, N-(3-((6,7-Dimethoxy-2-(pyrrolidin-1-yl)quinazolin-4-yl)(methyl)amino)propyl)acrylamide] |  | did not covalently modify SETD8 |  |  |  | 
 |  |  |  |  |  |  |  |  | nauhoic acid A |  |  |  |  | SAM-competitive | 6.5 µM
